Experimental data taken from PMC6130786 (ACS Omega, 2018).

Experiments:
Aβ fibrils = Aβ fibrils (Homo sapiens, UniProt P05067); test: Thioflavin-T competition binding assay, Aβ fibrils
Method in brief: (§1)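 Fibrils were prepared per earlier work and held fixed at 1 μM. Thioflavin-T was 50 nM with Aβ fibrils and 4 μM with tau fibrils. Test compound at varying concentrations was diluted in 30 mM Tris-HCl pH 7.4 with 0.1% BSA. Incubation was 1.5 h at room temperature, and fluorescence was read at ex 440/30, em 485/20. EC50 came from a one-site competitive fit, Ki = EC50/(1+[ligand]/Kd), as mean ± SD of two assays.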

tau fibrils = tau fibrils (Homo sapiens, UniProt P10636); test: Thioflavin-T competition binding assay, tau fibrils
Method in brief: as §1

tau fibrils, sequence (P10636 560-692 limits assumed): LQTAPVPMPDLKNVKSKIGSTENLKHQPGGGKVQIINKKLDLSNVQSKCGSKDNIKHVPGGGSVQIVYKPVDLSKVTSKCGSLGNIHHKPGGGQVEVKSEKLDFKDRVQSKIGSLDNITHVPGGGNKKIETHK
Aβ fibrils, sequence (P05067 672-713): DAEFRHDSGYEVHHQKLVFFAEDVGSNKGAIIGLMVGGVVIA

Row | Ki (Aβ fibrils) | Ki (tau fibrils) | SMILES
1 | 327 ± 76.4 nM | > 1000 nM | COc1ccc(/C=C/c2cc(-c3nccs3)[nH]n2)cc1 [Compound 13, (E)-2-(3-(4-Methoxystyryl)-1H-pyrazol-5-yl)thiazole]
2 | > 500 nM | > 1000 nM | COc1ccc(/C=C/C(=O)c2nccs2)cc1 [Compound 7, (E)-3-(4-Methoxyphenyl)-1-(thiazol-2-yl)prop-2-en-1-one]
3 | 353 ± 29.7 nM | 716 ± 58.7 nM | COc1ccc(/C=C/C(=O)c2nc3ccccc3s2)cc1 [Compound 4, (E)-1-(Benzo[d]thiazol-2-yl)-3-(4-methoxyphenyl)prop-2-en-1-one]

Further lines, the compound ahead of its results:

Row | SMILES | Ki (Aβ fibrils) | Ki (tau fibrils)
4 | O=C(/C=C/c1ccc([N+](=O)[O-])cc1)c1nc2ccccc2s1 [Compound 6, (E)-1-(Benzo[d]thiazol-2-yl)-3-(4-nitrophenyl)prop-2-en-1-one] | 89 ± 26.9 nM | –
5 | CN(C)c1ccc(/C=C/C(=O)c2nc3ccccc3s2)cc1 [Compound 5, (E)-1-(Benzo[d]thiazol-2-yl)-3-(4-(dimethylamino)phenyl)prop-2-en-1-one] | 91 ± 12.7 nM | –
6 | COc1ccc(-c2cc(-c3nccs3)on2)cc1 [Compound 10, 3-(4-Methoxyphenyl)-5-(thiazol-2-yl)isoxazole] | > 1000 nM | > 1000 nM
7 | O=C(/C=C/c1ccc([N+](=O)[O-])cc1)c1nccs1 [Compound 9, (E)-3-(4-Nitrophenyl)-1-(thiazol-2-yl)prop-2-en-1-one] | 404 ± 80.6 nM | –
8 | CN(C)c1ccc(/C=C/C(=O)c2nccs2)cc1 [Compound 8, (E)-3-(4-(Dimethylamino)phenyl)-1-(thiazol-2-yl)prop-2-en-1-one] | 505 ± 49.5 nM | 401 ± 118 nM
9 | COc1ccc(-c2cc(-c3nccs3)n[nH]2)cc1 [Compound 12, 2-(5-(4-Methoxyphenyl)-1H-pyrazol-3-yl)thiazole] | > 1000 nM | > 1000 nM
